CYP2C9 act: CYP2C9 (human) activation; P11712; recombinant CYP2C9, luciferin-H conversion, luminescence; stronger effect = higher value; factor 1 = untreated enzyme, 0 = blocked; activation factor at 5 µM; 1.4% of 96,000 active; AID 1024;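 active = activation factor of 2 or more for CYP2C9 at a 5 µM dose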;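 note: 0 = sulfaphenazole-blocked wells and 1 = vehicle-only wells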
E coli WT exp: growth inhibitors of E. coli BW25113 wild type; OD600 absorbance; growth inhibition, % at 100 µM; 0.15% of 98,000 active; AID 710;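 active = growth inhibition above about 50% at one test dose, limit read from the data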;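 note: growth measured after 20 h incubation at 37 °C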
CYP2C19 activ: cytochrome P450 2C19 (human) activation | P33261 | recombinant CYP2C19, luciferin-H EGE luminescence; stronger effect = higher value; 0 = fully inhibited enzyme, 1 = untreated enzyme | activation factor at 5 µM | 96,000 tested, under 10 active | AID 1025;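 active = activation factor of at least 2 at 5 µM in the primary screen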;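 note: 0 = wells with 2.5 mM tranylcypromine and 1 = vehicle-only wells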
Target sequence (P33261 whole entry, looked up): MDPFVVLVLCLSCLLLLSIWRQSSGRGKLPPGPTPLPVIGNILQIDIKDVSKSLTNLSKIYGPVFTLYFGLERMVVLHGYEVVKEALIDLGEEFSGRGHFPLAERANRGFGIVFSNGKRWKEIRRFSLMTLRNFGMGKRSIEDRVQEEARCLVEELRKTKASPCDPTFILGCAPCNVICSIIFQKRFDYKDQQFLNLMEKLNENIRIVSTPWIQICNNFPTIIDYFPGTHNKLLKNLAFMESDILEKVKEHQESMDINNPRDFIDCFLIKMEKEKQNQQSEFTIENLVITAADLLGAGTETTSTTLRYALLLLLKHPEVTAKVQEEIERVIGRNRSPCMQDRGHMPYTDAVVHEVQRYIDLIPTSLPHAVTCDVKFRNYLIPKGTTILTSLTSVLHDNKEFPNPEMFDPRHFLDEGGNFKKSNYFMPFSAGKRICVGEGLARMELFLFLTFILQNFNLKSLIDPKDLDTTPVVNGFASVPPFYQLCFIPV
CYP2C19 inhib: human CYP2C19 inhibition. P33261. CYP2C19 Supersomes, luciferin-H EGE luminescence, 30 min. 21% of 96,000 active. inhibition, % at 5 µM. AID 778;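 active = CYP2C19 inhibition above a set limit at 5 µM in the primary screen, cut at about 50% in these data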;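 note: plate controls were negative control wells for no effect and 2.5 mM tranylcypromine positive control for full effect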
tolC growth inh: growth inhibitors of E. coli BW25113 tolC mutant | AID 573 | growth inhibition, % at 10 µM (by protocol) | 2.2% of 65,000 active | OD615;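 active = growth inhibition at or above a cutoff equal to the mean over every tested compound plus 3 SD, cut at about 60% in these data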;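 note: growth measured after 20 h incubation at 37 °C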
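Doses: one dose of 10 µM final / Material: E. coli BW25113 ΔtolC::kan, tolC deletion mutant strain / Buffer or medium: LB with kanamycin 50 µg/mL / Evaluation: percent growth inhibition / Detection: optical density read at 615 nm / Incubation: 37 °C, 20 h exposure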
CYP2C9 inh: blocks human cytochrome P450 2C9 | inhibition, % at 5 µM | 20% of 96,000 active | CYP2C9 Supersomes, luciferin-H conversion, luminescence | P11712;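 active = blocking of liver enzyme CYP2C9 beyond about 50% at 5 µM, limit read from the data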
An asterisk follows results filed as active; . = no result shown. Only some compounds are listed: those with a hit (about 29% of all), similar ones and a draw of the others.

SMILES | CYP2C9 act | E coli WT exp | CYP2C19 activ | CYP2C19 inhib | tolC growth inh | CYP2C9 inh
COc1ccccc1Cc1noc(-c2cc(Cl)ccc2OC)n1 | 2.3* | -7 | 0.5 | 48 | 19 | -134
CCC(C)(C)NC(=O)CN(CC1CCCO1)C(=O)CCC(=O)Nc1nccs1 (stereo not drawn) | 1.1 | 4 | 1.1 | -9 | -27 | -12
COC(=O)C1=C(C)OC(N)=C(C#N)C1C1CCCCC1 (stereo not drawn) | 0.5 | -2 | 0.2 | 78* | 10 | 54*
Cn1c(=O)c2cc(S(=O)(=O)N3CCOCC3)ccc2n(C)c1=O | 1.2 | -4 | 1.2 | -16 | -8 | -25
CCCCN=c1scc(-c2ccc3c(c2)NC(=O)CO3)n1N=C1CCCC1 | 1 | 22 | 1 | 1 | . | 1
COc1ccc(-c2nnc(SCC(=O)Nc3cc(F)ccc3C)o2)cc1 | 1.4 | -2 | 0.5 | 54* | 27 | -37
CC1=C(C(=O)Nc2ccccc2)C(c2ccncc2)C(C#N)=C(SCC(=O)NC2CC2)N1 (stereo not drawn) | 0.2 | -5 | 0.1 | 85* | 7 | 77*
CC1CN(C(=O)COc2ncnc3ccccc23)CC(C)O1 (stereo not drawn) | 1 | -2 | 1 | -4 | . | -2
O=c1cc(CSc2ccc(S(=O)(=O)N3CCCCC3)cn2)nc2sccn12 | 0.2 | 3 | 0.3 | 66* | 7 | 80*
Cn1c(SCc2cccc3ccccc23)nnc1-c1ccco1 | 1.4 | 7 | 0.2 | 83* | 13 | -40
CCOc1ccc(N2C(=O)c3cccnc3C2Nc2ccc(Cl)cc2)cc1 (stereo not drawn) | 0.7 | -5 | 0.5 | 46 | 12 | 27
Cc1ccc(-c2nc3ccsc3c(=O)o2)cc1 | 0.7 | -8 | 0.8 | 23 | . | 31
CCc1[nH]nc2c1C(c1ccc(Br)s1)C(C#N)=C(N)O2 (stereo not drawn) | 0.3 | 3 | 0.3 | 67* | 9 | 66*
CCCc1cc(-c2[nH]ncc2-c2ccc(C(=O)OCC)o2)c(O)cc1O | 0 | 1 | 0.3 | 70* | 43 | 98*
Oc1ccc(-c2cn3c(n2)SCC3)cc1O | 0.6 | 9 | 0.8 | 22 | . | 37
Cc1ccc(N2CC(C(=O)NCc3ccc4c(c3)OCO4)CC2=O)cc1C (stereo not drawn) | 2.2* | 3 | 0.9 | 8 | -2 | -124
COc1cc(C2Nc3ccccc3C(=O)N2c2ccccc2OC)ccc1O (stereo not drawn) | 0.2 | 3 | 0.6 | 41 | -5 | 79*
Cc1ccccc1C(=O)NCc1nnc(SCC(=O)N2c3ccccc3Sc3ccccc32)n1C | 1 | -4 | 0.8 | 23 | . | -3
COc1ccc(C2C(C#N)=C(C)NC3=C2C(=O)CC(C)(C)C3)cc1 (stereo not drawn) | 0.3 | 5 | 0.6 | 36 | . | 66*
Cn1nc(-c2ccc(Cl)cc2)c2cc(C(=O)N3CCOCC3)sc21 | 0.8 | -2 | 0.7 | 34 | 15 | 17
CCOC(=O)c1c(C)[nH]c(/C(C)=N/O)c1C | 1 | -5 | 0.8 | 23 | 10 | 2
COC(=O)c1ccc(CSc2nc3c(cnn3-c3ccc(C)cc3)c(=O)[nH]2)o1 | . | . | . | . | 5 | .
O=C(CSc1nnnn1-c1ccccc1)NCc1cccs1 | 0.9 | 7 | 0.2 | 83* | . | 7
CCOC(=O)c1cnc2ccc(C(=O)OC)cc2c1Nc1ccc2c(c1)OCCO2 | 0.5 | 2 | 0.7 | 27 | . | 54*
O=S(=O)(NCC(c1cccnc1)N1CCN(Cc2ccccc2)CC1)c1ccccc1 (stereo not drawn) | . | 5 | . | . | 5 | .
SMILES | CYP2C9 act | E coli WT exp | CYP2C19 activ | CYP2C19 inhib | tolC growth inh | CYP2C9 inh
COc1ccccc1-c1nnc(SCC(=O)O)n1C | 1.1 | -5 | 0.9 | 6 | -22 | -10
CCOc1ccc(CNn2nnnc2N)cc1 | 1 | 2 | 1 | 4 | . | 2
N#Cc1c(NCc2ccccc2)ccnc1NCc1cccnc1 | 0.4 | 4 | 0 | 99* | 8 | 56*
Cn1c(=O)n(Cc2ccc(Cl)cc2)c2ccccc21 | 0.7 | 13 | 0.2 | 76* | . | 34
O=C(CCc1c[nH]c2ccccc12)NCC1CCCO1 (stereo not drawn) | 3.1* | 3 | 0.1 | 89* | -1 | -206
c1ccc2c(c1)oc1c(NCCN3CCOCC3)ncnc12 | 0.8 | -4 | 1 | 0 | -9 | 16
OCCNc1nc(-c2cccnc2)nc2ccccc12 | 0.9 | 5 | 0.9 | 15 | -5 | 8
CCN1CCN(S(=O)(=O)c2ccc(Cl)c(C(=O)Nc3nnc(CC(C)C)s3)c2)CC1 | 0.8 | 0 | 0.9 | 6 | . | 22
CCOC(=O)CCN(Cc1cccs1)S(=O)(=O)c1ccc(F)cc1 | 0.6 | -1 | 0.2 | 75* | 19 | 36
Cc1cc(C)c(S(=O)(=O)N2CCC(C(=O)NCc3ccc(Cl)cc3Cl)CC2)c(C)c1 | 2.9* | -6 | 0.7 | 35 | . | -185
CCOC(=O)C1CCN(C(=O)c2cn(-c3ccccc3)nc2-c2cccnc2)CC1 | 0.6 | . | 0.8 | 20 | 11 | 39
CCOc1ccc(Oc2ccc(-c3nnc(-c4ccccc4)o3)cc2[N+](=O)[O-])cc1 | 0.9 | -11 | 0.9 | 12 | . | 13
O=C(c1ccco1)N1CCN(S(=O)(=O)N2CCOCC2)CC1 | 1 | -4 | 0.9 | 8 | -6 | 0
O=C(NCCN1CCOCC1)c1ccc2c(c1)ncn2C1CCCCC1 | 0.9 | 2 | 1 | -3 | -18 | 8
CCC(C)c1ccc(NC(=O)c2cccs2)cc1 (stereo not drawn) | 0.6 | 3 | 0.7 | 25 | . | 36
Cc1cccc2nc(=S)n(C(=O)c3ccco3)n12 | 0.2 | 5 | 0.3 | 73* | -7 | 76*
CCCn1c(SCC(=O)c2cc(OC)ccc2OC)nc2c1c(=O)n(C)c(=O)n2C | 1.1 | . | 1.1 | -7 | -10 | -6
COc1cc(OC)nc(NC(=O)COC(=O)C2CCCCC2)n1 | 0.7 | 1 | 0.7 | 29 | 7 | 31
CCCOc1ccc(C(=O)NNC(=S)NC(=O)c2cc(-c3ccc(Cl)cc3)nc3ccccc23)cc1 | 0.5 | -4 | 0.9 | 8 | . | 50*
CCN1CCN(Cc2nc3c(c(=O)n(C)c(=O)n3C)n2Cc2ccc(Cl)cc2Cl)CC1 | . | . | . | . | -10 | .
COc1ccc(-c2nc(CS(=O)CC(=O)NCc3ccc4c(c3)OCO4)c(C)o2)cc1 (stereo not drawn) | 0.6 | -1 | 0.6 | 36 | 2 | 36
COc1ccccc1-c1nc(-c2ccc(C)nc2OC)no1 | 1 | -3 | 0.4 | 62* | 12 | 4
O=c1ccc2cc(S(=O)(=O)N3CCOCC3)ccc2o1 | 0.9 | 2 | 0.8 | 22 | -16 | 7
O=CN(/C=C1\Sc2ccccc2C1=O)Cc1ccccc1 | 0.4 | 3 | 1 | -2 | . | 56*
O=S(=O)(c1ccccc1)c1cccc(S(=O)(=O)N2CCCCC2)c1 | 1.2 | -12 | 0.1 | 87* | 18 | -23
CC(C)COc1ccccc1C(=O)NC(CO)C(=O)O (stereo not drawn) | 0.9 | 0 | 1 | 0 | . | 14

Screening data: PubChem BioAssay, several laboratories
